Structures are written as SMILES.

The nature of this data set: Toxicity liver stage against HepG2, at 10uM. It is filed as cell-based. The arrangement: test concentration 10 uM, cell line HepG2-A16-CD81EGFP. Conditions: human, HepG2-A16-CD81EGFP cells; read-out: INHIBITION
The method, boiled down: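 Uninfected HepG2-A16-CD81EGFP cells, 3 × 10^3 per well, 1536-well, plated on prespotted compound at 10 μM final, parasite-free screening media added to match infected plates; puromycin 10 μM positive, DMSO 0.5% negative; run in parallel with 48 h PbLuc assay at 37 °C, 5% CO2; viability by CellTiter-Glo luminescence, normalized to controls.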
Turning to `N#Cc1c2n(c3c(N)ncnc13)CCCCC2`, the cytotoxicity at 10 µM is 15.1%.
Under `COCCOc1ncccc1CNC(=O)N1CCOCC1` stands -43.8%; under `CCNC(=O)N[C@H]1C[C@@H](Cc2cc(CN3CCCCC3)on2)C1(C)C`, -5.46%; under `COc1ccc2nnc(CCCC(=O)NCc3ccccc3)n2n1`, -4.1%.
In the case of `COC(=O)c1cc(OC)c(OC)cc1N(C)S(C)(=O)=O` it was 7.43%; in that of `CCN(Cc1nonc1C)C(=O)Cn1nc(C(F)(F)F)cc1C`, 0.7%.
Under `CCN(CC)c1nc(C)cc(C(=O)Nc2ccc(Br)cc2)n1` stands 6.46%; under `CN(CCc1ccncc1)Cc1c(C2CCCC2)[nH]c2ncccc12`, 1.46%; under `Cc1cc(N(C)C)nc(C2(C)CCCNC2)n1` (stereo not given), 1.03%.
For the compound `COCC(=O)N1CCC(c2cc(N(C)C)cc(C)n2)CC1`, the cytotoxicity at 10 µM was determined as 8.6%.
Under `Cc1c[nH]nc1C1CCN(S(=O)(=O)N(C)C)CC1` stands 0.462%; under `Cc1cnc(CN2CCCCC2c2nc(-c3ccccc3)no2)cn1` (stereo not given), -42%; under `CCCS(=O)(=O)N1CCCC(c2nc(-c3ccccc3)c[nH]2)C1` (stereo not given), 16.2%.
Under `Cn1cc(CN2CCS(=O)(=O)C(C)(C)C2)cn1` stands 0.512%.
In the case of `COC(=O)C(O)C1CCN(CCc2ccncc2)CC1` (stereo not given), the cytotoxicity at 10 µM came to 11.8%.
Under `C1CCC(CSc2nnnn2C2CC2)OC1` (stereo not given) stands 5.29%; under `O=C(NCc1nnc2n1CCCCC2)N(Cc1ccccn1)C1CC1`, 2.46%.
Under `O=C(NCc1nccn1CCc1ccccc1)NCC1CCC1` stands 4.7%; under `CC(CC(=O)NCCNS(C)(=O)=O)C1CCCCC1` (stereo not given), 6.43%.
As for `Cc1nc(C2CCCN2Cc2cc(Cl)c3c(c2)OCO3)no1` (stereo not given), the cytotoxicity at 10 µM was 7.51%.
Under `CC(C)(NC(=O)Cc1ccccc1F)C(C)(C)C(=O)O` stands -9.1%.
Turning to `OC(CNC1CCSCC1)c1cccc(OCc2ccccc2)c1` (stereo not given), the cytotoxicity at 10 µM was determined as 8.22%.
In the case of `c1ccn(Cc2nnc3n2CCCN(c2cnccn2)C3)c1` it was -2.2%; in that of `CN1CCN(c2ncnc3c2c(C(=O)NC2CC2)c2ccccn23)CC1`, 3.34%.
Under `COCCN1C[C@H]2[C@@H](C1)N(C(=O)c1cccs1)CC[C@H]2OC` stands -2.03%; under `CC(C)c1nnsc1CNC(=O)C1CCN(C(=O)C2CCC2)CC1`, -2.75%; under `COc1cc(C#N)ccc1OC12CCCN(CC1)C2` (stereo not given), -19.1%.
In the case of `CO[C@H]1C[C@@H](O)C12CCN(CCOc1ccc(Cl)cc1)CC2`, the cytotoxicity at 10 µM is -9.66%.
Under `Cc1nc2c(c(N3CCCC(CO)C3)n1)CCN(Cc1ccco1)CC2` (stereo not given) stands -0.044%; under `CCn1cnnc1CN(C)Cc1c[nH]nc1-c1ccc(F)cc1`, -2.59%; under `CC1=CC(C)(C)N(CN2C(=O)c3ccccc3C2=O)c2ccccc21`, 5.82%.
As for `Cc1nn(C)c(C)c1C(C(=O)O)N1CC=C(c2ccccc2)CC1` (stereo not given), the cytotoxicity at 10 µM was -2.11%.
In the case of `CN1CCN(c2cc(CCNC(=O)C3CCC3)nc(C3CC3)n2)CC1` it was 0.462%.
In the case of `Cc1ncncc1C(=O)Nc1cnn(CC(=O)NC2CCCC2)c1` it was 4.88%.
Under `Cc1cc(C)n(CC2CCCN2CCc2ccccn2)n1` (stereo not given) stands -8.01%; under `Cn1c(CN2CCOC(c3nc(C(C)(C)C)n[nH]3)C2)nnc1C1CC1` (stereo not given), 5.37%.
`Cc1ncc(CN2CCCC2)c2cc(C(=O)c3ccc(Br)cc3)oc12`: the cytotoxicity at 10 µM amounted to 1.46%.
In the case of `Cc1cc(CN2C[C@H](OCC3CCOCC3)[C@H]3COC[C@H]32)oc1C` it was 6.88%; in that of `CCc1ccc(CN2CC[C@@H]3NC(=O)CC[C@@H]32)o1`, 3.06%.
In the case of `CC(C)c1nnc(N2C[C@H]3CC[C@@H](C2)N(CC2CCC2)C3)s1` it was -7.38%.
